Experimental findings from ChEMBL document CHEMBL4033654, “Ortho group activation of a bromopyrrole ester in Suzuki-Miyaura cross-coupling reactions: Application to the synthesis of new microtubule depolymerizing agents with potent cytotoxic activities” (Bioorg Med Chem, 2017) are described below.

In series [1] the test system is Mus musculus. Kind of series: Toxicity in athymic nude mouse xenografted with human MDA-MB-435 cells assessed as body weight loss at 20 mg/kg, ip administered on day 2, 4, 6, 8 and 11 measured on day 14. The series is classed as organism-based. To be noted: in vivo. In short, it runs like this:
(§1)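 Female athymic nude mice, six weeks old, bearing bilateral MDA-MB-435 xenografts averaging 200 mm3 at the start of treatment. […] Body weight recorded twice weekly through day 14. Tumor volumes analysed by 2-way ANOVA with Dunnett's post-hoc test.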

In series [2] the test system is MDA-MB-435. Briefly: Antitumor activity against human MDA-MB-435 cells xenografted in athymic nude mouse assessed as tumor growth inhibition at 20 mg/kg, ip administered on day 2,4,6,8, and 11 measured on day 14. It counts as functional, organism-based. A digest of the protocol:
as §1
(In general: Xenograft models place foreign cells or tissue in a host animal.)

Series [3] deals with MDA-MB-435. Briefly: Antiproliferative activity against human MDA-MB-435 cells after 48 hrs by SRB assay. The series is classed as functional, cell-based. Particulars: MDA-MB-435, 48 h. In short, it runs like this:
(§2)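 Cell growth measured by sulforhodamine B assay across a concentration range. IC50 is taken from the dose-response curves, as mean ± SD of at least 3 independent experiments, each run in triplicate. HeLa WT-βIII cells express βIII tubulin. SK-OV-3 MDR-1-M6/6 cells are the P-glycoprotein-expressing isogenic partner of parental SK-OV-3.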
On the technique in general: Sulforhodamine B stains cellular protein and so reports cell mass.

The nature of series [4]: Antiproliferative activity against human SKOV3-MDR1-M6/6 cells after 48 hrs by SRB assay. To be noted: SKOV3-MDR1-M6/6, 48 h. The series is classed as functional, cell-based. In short, it runs like this:
as §2

The test system of series [5] is HeLa. Kind of series: Antiproliferative activity against human HeLa cells after 48 hrs by SRB assay. It counts as functional, cell-based. In short, it runs like this: as §2
For series [6], the system named is HeLa. Kind of series: Antiproliferative activity against human HeLa cells expressing wild type beta3 tubulin after 48 hrs by SRB assay. It counts as functional, cell-based. In short, it runs like this: as §2
Series [7] in a line: Resistance index, ratio of IC50 for human SKOV3-MDR1-M6/6 cells to IC50 for human SKOV3 cells. It counts as functional. A digest of the protocol: (§3)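 Relative resistance is the SRB IC50 in the expressing line divided by the IC50 in the isogenic parental line. The pairs are HeLa WT-βIII over HeLa (βIII tubulin) and SK-OV-3 MDR-1-M6/6 over SK-OV-3 (P-glycoprotein).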
The test system of series [8] is HeLa. Briefly: Resistance index, ratio of IC50 for human HeLa cells expressing wild type beta3 tubulin to IC50 for human HeLa cells. The series is classed as functional. A digest of the protocol: as §3
A short description of series [9]: Induction of tubulin depolymerization in rat A-10 cells after 18 hrs by indirect immunofluorescence method. The series is classed as cell-based. In short, it runs like this: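 A-10 cells exposed to a wide range of concentrations. Microtubules stained by indirect immunofluorescence, with nuclei counterstained. The percentage of depolymerized cellular microtubules is estimated visually. EC50, the concentration giving 50% loss of cellular microtubules, is found by linear regression.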

Series [10] deals with SK-OV-3. Kind of series: Antiproliferative activity against human SKOV3 cells after 48 hrs by SRB assay. It counts as functional, cell-based. Particulars: SK-OV-3, 48 h. A digest of the protocol:
as §2

For series [11], the system named is MDA-MB-435. Kind of series: Antitumor activity against human MDA-MB-435 cells xenografted in athymic nude mouse assessed as tumor growth inhibition at 75 mg/kg, ip administered daily for 9 days measured on day 14. The series is classed as functional, organism-based. A digest of the protocol:
(§4)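 Six-week-old female athymic nude mice implanted bilaterally with MDA-MB-435 cells. Dosing starts when tumors average 200 mm3. Drug given at 75 mg/kg/dose i.p. daily on days 0–8, solubilized in 2:1 Tween80:DMSO and diluted into PBS. Mice weighed twice weekly. On day 14, tumors excised and weighed and compared with control by unpaired two-tailed Student's t-test. Tumor volumes analysed by 2-way ANOVA with Dunnett's test.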

For series [12], the system named is MDA-MB-435. Kind of series: Antitumor activity against human MDA-MB-435 cells xenografted in athymic nude mouse assessed as reduction in mean tumor mass at 75 mg/kg, ip administered daily for 9 days measured on day 14. The series is classed as functional, organism-based. A digest of the protocol: as §4
The test system of series [13] is Mus musculus. Kind of series: Toxicity in athymic nude mouse xenografted with human MDA-MB-435 cells assessed as overt toxicity at 75 mg/kg, ip administered daily for 9 days measured on day 14. It counts as organism-based. To be noted: in vivo, 216 h. In short, it runs like this: as §4

SMILES strings stand for the structures. Calls of active or inactive are those of the source. The calls are words filed in the database; no cut-off is given here.

With `CC(=O)O[C@H]1C(=O)[C@@]2(C)[C@H]([C@H](OC(=O)c3ccccc3)[C@]3(O)C[C@H](OC(=O)[C@H](O)[C@@H](NC(=O)c4ccccc4)c4ccccc4)C(C)=C1C3(C)C)[C@]1(OC(C)=O)CO[C@@H]1C[C@@H]2O` [PACLITAXEL], the Activity in series [1] is 2.5%. Also, in series [2], the TGI result is “Active”. In addition, the IC50 in series [3] amounted to 2 nM; in [4], 2330 nM; in series [5] it was 1.5 nM; in [6], 21.1 nM.

For the compound `CCOC(=O)c1[nH]c(C#N)c(-c2ccc(OC)c(OC)c2OC)c1Br`, the “Ratio IC50” value is 1.6 in series [7] and 1.3 in [8]. Besides, the EC50 in series [9] was determined as 88 nM. Moreover, the IC50 in [3] came out at 19.6 nM; in series [4], 42.2 nM; in [5], 20.6 nM; in series [10], 26.2 nM; in series [6], 26.1 nM.

In the case of `CCOC(=O)c1[nH]c(/C=N/O)c(-c2ccc(OC)c(OC)c2OC)c1Br`, the entries for the “Ratio IC50” value in series [7] and in series [8] were 1.8 and 1.4, respectively. For the same compound, in series [9], the EC50 came out at 56 nM. Besides, the IC50 in [3] was determined as 14 nM; in series [4], 41.6 nM; in series [5], 18 nM; in [10] it was 23.1 nM; in [6] it was 25 nM.

As to `CCOC(=O)c1[nH]c(/C=N\O)c(-c2ccc(OC)c(OC)c2OC)c1Br`, the “Ratio IC50” value in series [7] is listed as 1.5; in [8] it was 1.1. For the same compound, the EC50 in [9] was 108 nM. Moreover, the IC50 came out at 25.3 nM in series [3]; 49.6 nM in series [4]; 29.4 nM in [5]; 33.7 nM in series [10]; 31.3 nM in [6].

For `CCOC(=O)c1[nH]c(Br)c(-c2ccc(OC)c(OC)c2OC)c1Br`, the “Ratio IC50” value in series [7] is 0.7; in series [8] it was 1.2. Moreover, a half-maximal response in [9] (EC50) required 37 nM. In addition, the half-inhibitory concentration (IC50) was 10.4 nM in [3]; 10.6 nM in [4]; 12.9 nM in series [5]; 15.2 nM in series [10]; 15.7 nM in series [6].

On to `CCOC(=O)c1[nH]c(Cl)c(-c2ccc(OC)c(OC)c2OC)c1Cl`, for which the “Ratio IC50” value in series [7] was determined as 0.67; in series [8], 1.1. The midpoint of the response in series [9], the EC50, lay at 1000 nM. Moreover, the IC50 in series [3] was 116 nM; in series [4] it was 140 nM; in [5], 131 nM; in [10] it was 210 nM; in [6], 140 nM.

Take `CCOC(=O)c1[nH]c(C=NO)c(-c2ccc(OC)c(OC)c2OC)c1Br` (mixture of isomers): the “Ratio IC50” value in series [7] turned out to be 1.2; in [8] it was 0.9. The TGI result in series [11] was “Active”. In addition, the response in series [9] was half-maximal at 9.2 nM (EC50). In addition, the IC50 came out at 2.7 nM in [3]; 6.6 nM in series [4]; 5 nM in [5]; 5.3 nM in series [10]; 4.1 nM in [6]. For the same compound, the outcome in [12] was Active. Further, the Activity entry in [13] is “Non-Toxic”.

As usually defined, the IC50 is the point on the concentration scale where inhibition reaches its midpoint. As usually defined, the EC50 is the concentration giving half of the maximal effect. Read a high EC50 as a need for much substance.
